Assay results as given in ChEMBL document CHEMBL6127097, “Structure-Guided Discovery of cis-Hexahydro-pyrido-oxazinones as Reversible, Drug-like Monoacylglycerol Lipase Inhibitors” (J Med Chem, 2024).
Active and inactive are the calls of the source.

What was measured:
[1] = AUClast in Wistar rat at 5 mg/kg, po measured upto 24 hrs by LC-MS/MS analysis; type: ADME, organism-based; conditions: in vivo
Summary of the method: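 Male Wistar rats (N = 3 per group) received a single dose. The i.v. dose was 1 mg/kg in NMP/0.9% NaCl 30:70. The p.o. dose was 5 mg/kg in NMP/HPMC/diisooctyl sulfosuccinate 10:90. Blood was taken into K2EDTA from 0.083 (i.v.) or 0.25 h to 24 h. Plasma was assayed by LC-MS/MS and analysed non-compartmentally.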

Monoglyceride lipase [2] = molecular target: T1, Monoglyceride lipase (Homo sapiens, UniProt Q99685); experiment: Inhibition of human MAGL using native substrate by Rapidfire MS assay
T1 sequence (Q99685 whole entry): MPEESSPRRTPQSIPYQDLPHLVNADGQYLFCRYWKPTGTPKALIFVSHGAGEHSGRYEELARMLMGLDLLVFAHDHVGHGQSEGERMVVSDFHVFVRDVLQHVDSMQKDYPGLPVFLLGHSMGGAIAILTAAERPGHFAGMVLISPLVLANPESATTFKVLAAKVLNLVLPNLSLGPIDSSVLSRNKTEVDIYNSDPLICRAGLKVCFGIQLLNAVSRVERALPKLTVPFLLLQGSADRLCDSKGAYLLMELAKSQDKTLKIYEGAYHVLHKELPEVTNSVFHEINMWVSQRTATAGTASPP

[3] = Chemical stability at pH 8 incubated for 2 hrs; type: physicochemical; conditions: buffer, pH 8, 2 h
Summary of the method: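 Compound was held in aqueous buffer at the stated pH for 2 h at 37 °C.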

[4] = Plasma protein binding in mouse assessed as fraction unbound by equilibrium dialysis based LC-MS/MS method; type: ADME, cell-free
Summary of the method: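 Equilibrium dialysis across a 12–14 kDa cutoff membrane in a Teflon 96-well device. Pooled frozen plasma is adjusted to pH 7.4 and spiked at 1000 nM initial total, against Soerensen buffer pH 7.4. Incubation is 5 h at 37 °C, 5% CO2, with diazepam control in each well. %fu = 100 × buffer/matrix concentration after dialysis; recovery accepted at 80–120%.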

[5] = Drug concentration in mouse CSF at 30 mg/kg, ip measured after 24 hrs; type: ADME, organism-based, Cerebrospinal fluid; conditions: read-out: Ct
Monoglyceride lipase [6] = molecular target: T2, Monoglyceride lipase (Rattus norvegicus, UniProt Q8R431); experiment: Binding affinity to rat MAGL assessed as equilibrium dissociation constant by SPR analysis
T2 sequence (Q8R431 whole entry): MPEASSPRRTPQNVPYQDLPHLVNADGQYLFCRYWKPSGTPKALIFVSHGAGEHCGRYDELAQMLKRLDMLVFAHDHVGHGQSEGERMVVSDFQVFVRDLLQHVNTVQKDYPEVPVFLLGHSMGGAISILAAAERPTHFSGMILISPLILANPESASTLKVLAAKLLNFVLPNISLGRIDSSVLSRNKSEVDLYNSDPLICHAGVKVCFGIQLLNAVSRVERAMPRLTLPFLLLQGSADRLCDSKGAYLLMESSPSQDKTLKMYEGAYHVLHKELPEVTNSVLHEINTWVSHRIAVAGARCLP
Summary of the method: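 Human or rat MAGL was immobilized by amine coupling without ethanolamine quenching. Runs were done at 18 °C in 10 mM HEPES, 150 mM NaCl, 0.05% P20, 50 µM EDTA, pH 7.4, with 1% DMSO. Single-cycle kinetics used five concentrations, top 1 µM in 2-fold steps, at 30 µL/min, giving kon, koff and Kd.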

[7] = molecular target: T3, Lysophosphatidylserine lipase ABHD12 (Mus musculus) (UniProt Q99LR1); experiment: Inhibition of ABHD12 in mouse brain lysates at 10 uM by ABPP assay; type: subcellular
T3 sequence (whole entry): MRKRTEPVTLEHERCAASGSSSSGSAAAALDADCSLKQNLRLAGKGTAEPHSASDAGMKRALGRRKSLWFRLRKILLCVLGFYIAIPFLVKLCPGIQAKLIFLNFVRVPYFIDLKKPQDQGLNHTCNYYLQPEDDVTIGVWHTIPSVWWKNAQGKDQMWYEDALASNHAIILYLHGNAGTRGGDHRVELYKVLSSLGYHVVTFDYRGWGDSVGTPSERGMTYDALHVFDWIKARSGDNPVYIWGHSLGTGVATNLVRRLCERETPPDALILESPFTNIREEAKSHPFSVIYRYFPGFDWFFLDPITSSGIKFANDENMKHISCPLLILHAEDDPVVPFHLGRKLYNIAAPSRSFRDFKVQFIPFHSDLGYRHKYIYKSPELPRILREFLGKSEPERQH
Summary of the method: (§1)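 Gel-based activity-based protein profiling of hydrolases, with the inhibitor at 10 µM.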

[8] = molecular target: T4, Monoglyceride lipase (Mus musculus) (UniProt O35678); experiment: In vivo receptor occupancy at MAGL receptor in mouse at 30 mg/kg, ip measured after 24 hrs; type: functional, organism-based
T4 sequence (whole entry): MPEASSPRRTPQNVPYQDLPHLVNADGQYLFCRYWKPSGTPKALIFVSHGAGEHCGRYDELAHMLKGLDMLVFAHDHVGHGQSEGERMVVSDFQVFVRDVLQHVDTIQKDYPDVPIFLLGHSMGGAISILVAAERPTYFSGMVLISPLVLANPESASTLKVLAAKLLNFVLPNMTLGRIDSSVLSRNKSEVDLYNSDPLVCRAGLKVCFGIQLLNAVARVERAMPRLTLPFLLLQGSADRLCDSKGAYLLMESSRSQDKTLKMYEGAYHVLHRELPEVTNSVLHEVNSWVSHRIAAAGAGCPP
Summary of the method: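 Mice dosed 30 mg/kg i.p. in NaCl/DMSO/TW80 (80/10/10). Brain proteome was prepared at set time points over 24 h and MAGL occupancy read by activity-based protein profiling.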

Mus musculus = experiment: Antiinflammatory activity in LPS-induced CD-1 mouse neuroinflammation model assessed as decrease in brain IL-1beta mRNA expression at 30 mg/kg, ip measured after 6 hrs by qRT-PCR analysis; type: functional, organism-based
Summary of the method: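 CD-1 mice received NaCl + vehicle, LPS (5 mg/kg) + vehicle, or LPS + inhibitor at 30 mg/kg i.p. The vehicle was NaCl/DMSO/Tween 80, 80/10/10. Mice were killed 6 h after compound dosing. LCN2 and IL1b mRNA in cortical brain lysates were quantified by droplet digital qRT-PCR.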

[9] = molecular target: T5, Monoacylglycerol lipase ABHD6 (Mus musculus) (UniProt Q8R2Y0); experiment: Inhibition of ABHD6 in mouse brain lysates at 10 uM by ABPP assay; type: subcellular; summary of the method: as §1
T5 sequence (whole entry): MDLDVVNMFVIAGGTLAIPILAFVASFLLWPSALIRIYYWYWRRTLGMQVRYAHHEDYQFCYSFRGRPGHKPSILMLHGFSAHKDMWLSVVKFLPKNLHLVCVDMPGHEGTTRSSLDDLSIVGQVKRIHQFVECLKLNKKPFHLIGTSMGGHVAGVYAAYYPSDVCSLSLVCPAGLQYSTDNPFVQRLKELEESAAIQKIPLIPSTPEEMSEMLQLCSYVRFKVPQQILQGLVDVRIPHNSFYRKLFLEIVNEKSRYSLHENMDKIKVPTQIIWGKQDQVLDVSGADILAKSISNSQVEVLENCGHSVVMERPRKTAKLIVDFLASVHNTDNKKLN

AUC(0-t) at 24 h [1] [ng·h/mL]	IC50 (Monoglyceride lipase [2]; read-out: IC50) [nM]	IC50 (Monoglyceride lipase [2]; read-out: pIC50 (converted)) [nM]	Stability [3]	fraction unbound [4]	concentration at 24 h [5] [nM]	Kd (Monoglyceride lipase [6]) [nM]	inhibition [7]	Activity [8] [%]	inhibition [9]	Compound	Activity (Mus musculus)
19100	32	28.2	Stable	0.047	2	64				O=C1CO[C@H]2CCN(C(=O)N3CCC(Cc4ccc(C(F)(F)F)cc4)CC3)C[C@H]2N1 [listing 1 of 2 here]	
							inactive	5	inactive	O=C1CO[C@H]2CCN(C(=O)N3CCC(Cc4ccc(C(F)(F)F)cc4)CC3)C[C@H]2N1 [listing 2 of 2 here]	Active
